Each structure is given as a SMILES string. In brackets after ≈: the same amount, converted by molar mass. A value given as a limit tells only on which side of the number the result lay.

Assay [1] deals with Proteus vulgaris. The assay is described as follows: Antibacterial activity against Proteus vulgaris at 100 ug/disc after 24 hrs by disc diffusion method. The class given is functional. The conditions noted are these: read-out: DIZ. The essentials: (§1)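 Paper disc diffusion on autoclaved Mueller-Hinton agar poured 5 mm deep. Agar was swab-inoculated with 10⁵ CFU/mL suspension (0.5 McFarland). Discs 6.25 mm across were soaked in compound solution in DMSO (3.12–100 µg/mL) and plates incubated 24 h at (37 ± 1) °C. Read-out was inhibition zone (mm). DMSO control disc; ciprofloxacin or ketoconazole reference, 100 µg/disc. Mean of three independent experiments.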

Assay [2] has as its system Shigella flexneri. The assay is described as follows: Antibacterial activity against Shigella flexneri at 100 ug/disc after 24 hrs by disc diffusion method. The class given is functional. The note with it: read-out: DIZ. The essentials: as §1
Assay [3] relates to Staphylococcus aureus. The assay is described as follows: Antibacterial activity against Staphylococcus aureus after 24 hrs by agar streak dilution method. Type of assay: functional. The essentials: (§2)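 MIC by agar streak dilution. Graded amounts of DMSO stock (100 μg/mL) were mixed into molten sterile nutrient agar and poured 4–5 mm deep. Serial concentrations spanned 3.12–100 µg/mL. Plates were inoculated with about 10⁵ CFU/mL of bacterial suspension and incubated at (37 ± 1) °C for 24 h. Each value is the mean of three independent experiments.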

In assay [4] the test system is Bacillus cereus. The assay is described as follows: Antibacterial activity against Bacillus cereus after 24 hrs by agar streak dilution method. The class given is functional. The essentials: as §2
Assay [5] deals with Escherichia coli. The assay is described as follows: Antibacterial activity against Escherichia coli after 24 hrs by agar streak dilution method. Type of assay: functional. An outline of the steps: as §2
Assay [6] concerns Pseudomonas aeruginosa. The assay is described as follows: Antibacterial activity against Pseudomonas aeruginosa […] after 24 hrs by agar streak dilution method. The class given is functional.
Assay [7] deals with Klebsiella pneumoniae. The experiment in a line: Antibacterial activity against Klebsiella pneumoniae […] after 24 hrs by agar streak dilution method. The class given is functional.
For assay [8], the system named is Salmonella typhi. The assay is described as follows: Antibacterial activity against Salmonella Typhi after 24 hrs by agar streak dilution method. The class given is functional, Salmonella enterica subsp. enterica serovar Typhi. The conditions noted are these: Salmonella enterica. The essentials: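 Agar streak dilution: DMSO stock (100 µg/mL) graded into molten sterile nutrient agar, poured 4–5 mm deep and solidified. Plates carry serial dilutions spanning 3.12–100 µg/mL. Applied ~10⁵ CFU/mL suspension, then incubated 24 h at (37 ± 1) °C. MIC read as the lowest inhibitory concentration; each value is the mean of three independent experiments.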

The test system of assay [9] is Proteus vulgaris. The assay is described as follows: Antibacterial activity against Proteus vulgaris after 24 hrs by agar streak dilution method. Type of assay: functional. The essentials:
as §2

Assay [10] relates to Shigella flexneri. The assay is described as follows: Antibacterial activity against Shigella flexneri after 24 hrs by agar streak dilution method. Type of assay: functional. An outline of the steps:
as §2

For assay [11], the system named is Aspergillus niger. The assay is described as follows: Antifungal activity against Aspergillus niger after 48 hrs by agar streak dilution method. Type of assay: functional. An outline of the steps: (§3)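 Fungal MIC by agar streak dilution on Sabouraud dextrose agar, poured 4–5 mm deep. Compound from a DMSO stock (100 μg/mL) was incorporated at serial concentrations of 3.12–100 µg/mL. Plates were inoculated with about 10⁵ CFU/mL of suspension and incubated at (37 ± 1) °C for 48 h. Each value is the mean of three independent experiments.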

Assay [12] relates to Aspergillus fumigatus. The assay is described as follows: Antifungal activity against Aspergillus fumigatus after 48 hrs by agar streak dilution method. The class given is functional. An outline of the steps:
as §3

Assay [13] deals with Aspergillus clavatus. The experiment in a line: Antifungal activity against Aspergillus clavatus after 48 hrs by agar streak dilution method. Type of assay: functional. An outline of the steps:
as §3

In assay [14] the test system is Candida albicans. The assay is described as follows: Antifungal activity against Candida albicans after 48 hrs by agar streak dilution method. Type of assay: functional. The essentials:
as §3

The subject of assay [15] is Aspergillus niger. The experiment in a line: Antifungal activity against Aspergillus niger at 100 ug/disc after 24 hrs by disc diffusion method. Type of assay: functional. The note with it: read-out: DIZ. The essentials:
as §1

In assay [16] the test system is Aspergillus fumigatus. The assay is described as follows: Antifungal activity against Aspergillus fumigatus at 100 ug/disc after 24 hrs by disc diffusion method. The class given is functional. The conditions noted are these: read-out: DIZ. The essentials:
as §1

For assay [17], the system named is Aspergillus clavatus. The assay is described as follows: Antifungal activity against Aspergillus clavatus at 100 ug/disc after 24 hrs by disc diffusion method. Type of assay: functional. The note with it: read-out: DIZ. The essentials:
as §1

In assay [18] the test system is Candida albicans. The experiment in a line: Antifungal activity against Candida albicans at 100 ug/disc after 24 hrs by disc diffusion method. Type of assay: functional. The conditions noted are these: read-out: DIZ. The essentials: as §1
The subject of assay [19] is Staphylococcus aureus. The assay is described as follows: Antibacterial activity against Staphylococcus aureus at 100 ug/disc after 24 hrs by disc diffusion method. Type of assay: functional. The note with it: read-out: DIZ. An outline of the steps:
as §1

The subject of assay [20] is Bacillus cereus. The experiment in a line: Antibacterial activity against Bacillus cereus at 100 ug/disc after 24 hrs by disc diffusion method. The note with it: read-out: DIZ. The class given is functional. An outline of the steps:
as §1

The test system of assay [21] is Escherichia coli. The assay is described as follows: Antibacterial activity against Escherichia coli at 100 ug/disc after 24 hrs by disc diffusion method. Type of assay: functional. The note with it: read-out: DIZ. The essentials:
as §1

The subject of assay [22] is Pseudomonas aeruginosa. The assay is described as follows: Antibacterial activity against Pseudomonas aeruginosa at 100 ug/disc after 24 hrs by disc diffusion method. Type of assay: functional. The conditions noted are these: read-out: DIZ. An outline of the steps: as §1
Assay [23] deals with Klebsiella pneumoniae. The experiment in a line: Antibacterial activity against Klebsiella pneumoniae at 100 ug/disc after 24 hrs by disc diffusion method. The class given is functional. The note with it: read-out: DIZ. An outline of the steps: as §1
For assay [24], the system named is Salmonella typhi. The assay is described as follows: Antibacterial activity against Salmonella Typhi at 100 ug/disc after 24 hrs by disc diffusion method. Type of assay: functional, Salmonella enterica subsp. enterica serovar Typhi. The conditions noted are these: Salmonella enterica, read-out: DIZ. An outline of the steps: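 Paper disc diffusion on Mueller-Hinton agar poured 5 mm deep; 10⁵ CFU/mL suspension (0.5 McFarland) swabbed over surface. 6.25 mm filter paper discs soaked in compound in DMSO, incubated 24 h at (37 ± 1) °C; inhibition zone diameter in mm. DMSO disc as blank; ciprofloxacin 100 µg/disc as reference. Mean of three independent experiments.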

Turning to `CCN1CCN(CC2SC(c3cccc(O)c3O)N(c3ccc(Nc4nc(Oc5cc(=O)n(C)c6ccccc56)nc(N(C)C)n4)cc3)C2=O)CC1` (centres undefined), the zone of inhibition at 100 µg/disc was 13 mm with Proteus vulgaris [1]; under 10 mm in the assay on Shigella flexneri [2]; under 10 mm in the assay with Aspergillus niger [15]; 13 mm with Aspergillus fumigatus [16]; 12 mm in the assay on Aspergillus clavatus [17]; under 10 mm in the assay on Candida albicans [18]. Moreover, the zone of inhibition at 100 µg/disc was under 10 mm in the assay on Staphylococcus aureus [19]; 12 mm with Bacillus cereus [20]; under 10 mm with Escherichia coli [21]; 11 mm in the assay on Pseudomonas aeruginosa [22]; 16 mm with Klebsiella pneumoniae [23]; 14 mm with Salmonella typhi [24]. Besides, the minimum inhibitory concentration (MIC) against Staphylococcus aureus [3], in the assay on Bacillus cereus [4], in the assay on Escherichia coli [5], against Pseudomonas aeruginosa [6], in the assay with Klebsiella pneumoniae [7] and against Salmonella typhi [8] was 100 µg/mL (≈ 138 µM) in each case. Also, the MIC against Proteus vulgaris [9], against Shigella flexneri [10], with Aspergillus niger [11], against Aspergillus fumigatus [12], against Aspergillus clavatus [13] and with Candida albicans [14] was 100 µg/mL (≈ 138 µM) each time.

Source of the values: ChEMBL document CHEMBL1933017, “Synthesis and biological evaluation of some thiazolidinones as antimicrobial agents” (2012).
